Results: EPA's CvTdb concentration-time database
One block for each molecule: values may come before it.

Legend:
[1] = test system: Rat; test: concentration in plasma after dosing; conditions: 5 h; dosed: Wyeth-14643; 1.0 mg/kg; oral; Male; Sprague-Dawley
[2] = test system: Rat; test: concentration in plasma after dosing; conditions: 1 h; dosed: Wyeth-14643; 1.0 mg/kg; oral; Male; Sprague-Dawley
[3] = test system: Rat; test: concentration in liver after dosing; conditions: 40 min; dosed: Bis 2-Chloroethoxy Methane; 20 mg/kg; iv; Female; F344
[4] = test system: Rat; test: concentration in heart after dosing; conditions: 4 h; dosed: Bis 2-Chloroethoxy Methane; 20 mg/kg; iv; Male; F344
[5] = test system: Rat; test: concentration in heart after dosing; conditions: 10 min; dosed: Bis 2-Chloroethoxy Methane; 20 mg/kg; iv; Male; F344
[6] = test system: Rat; test: concentration in plasma after dosing; conditions: 40 min; dosed: Bis 2-Chloroethoxy Methane; 20 mg/kg; iv; Male; F344
[7] = test system: Rat; test: concentration in plasma after dosing; conditions: 5 h; dosed: Bis 2-Chloroethoxy Methane; 20 mg/kg; iv; Female; F344
[8] = test system: Rat; test: concentration in plasma after dosing; conditions: 2 h; dosed: Bis 2-Chloroethoxy Methane; 40 mg/kg; iv; Male; Harlan Sprague Dawley
[9] = test system: Rat; test: concentration in thymus after dosing; conditions: 20 min; dosed: Bis 2-Chloroethoxy Methane; 20 mg/kg; iv; Female; F344
[10] = test system: Rat; test: concentration in brain after dosing; conditions: 0.5 h; dosed: Fluorotelomer alcohol 8+2; 24 mg/kg; oral; Male; Harlan Sprague Dawley
[11] = test system: Rat; test: concentration in liver after dosing; conditions: 3 h; dosed: Fluorotelomer alcohol 8+2; 24 mg/kg; oral; Male; Harlan Sprague Dawley
[12] = test system: Rat; test: concentration in liver after dosing; conditions: 0.5 h; dosed: Fluorotelomer alcohol 8+2; 80 mg/kg; oral; Female; Harlan Sprague Dawley
[13] = test system: Rat; test: concentration in plasma after dosing; conditions: dosed: Fluorotelomer alcohol 8+2, 40 mg/kg, iv, Female, Harlan Sprague-Dawley
[14] = test system: Rat; test: concentration in plasma after dosing; conditions: 2 h; dosed: Di-n-butyl phthalate; 50 mg/kg; oral; Male; Sprague-Dawley
[15] = test system: Rat; test: concentration in plasma after dosing; conditions: 40 min; dosed: Di-n-butyl phthalate; 20 mg/kg; iv; Male; Sprague-Dawley
[16] = test system: Rat; test: concentration in plasma after dosing; conditions: 5 h; dosed: Di-n-butyl phthalate; 20 mg/kg; iv; Male; Sprague-Dawley
[17] = test system: Rat; test: concentration in plasma after dosing; conditions: 0.5 h; dosed: Di-n-butyl phthalate; 50 mg/kg; oral; Male; Sprague-Dawley
[18] = test system: Rat; test: concentration in brain after dosing; conditions: 24 h; dosed: Perfluorodecanoic acid; 10 mg/kg; oral; Female; Harlan Sprague Dawley
[19] = test system: Rat; test: concentration in brain after dosing; conditions: 24 h; dosed: Perfluorodecanoic acid; 10 mg/kg; oral; Female; Harlan Sprague Dawley; remark: listed apart in the source
[20] = test system: Rat; test: concentration in liver after dosing; conditions: 24 h; dosed: Perfluorodecanoic acid; 10 mg/kg; oral; Male; Harlan Sprague Dawley
[21] = test system: Rat; test: concentration in plasma after dosing; conditions: 12 h; dosed: Primidone; 30 mg/kg; oral; Female; F344
[22] = test system: Rat; test: concentration in plasma after dosing; conditions: 0.25 h; dosed: Primidone; 80 mg/kg; oral; Female; Harlan Sprague-Dawley
[23] = test system: Rat; test: concentration in plasma after dosing; conditions: 22 h; dosed: Primidone; 130 mg/kg; oral; Male; F344
[24] = test system: Rat; test: concentration in plasma after dosing; conditions: 9 h; dosed: Primidone; 130 mg/kg; oral; Female; F344
[25] = test system: Rat; test: concentration in heart after dosing; conditions: 1 h; dosed: Thiodiglycolic Acid; 20 mg/kg; iv; Female; Harlan Sprague Dawley
[26] = test system: Rat; test: concentration in heart after dosing; conditions: 6.667 h; dosed: Thiodiglycolic Acid; 20 mg/kg; iv; Female; Harlan Sprague Dawley
[27] = test system: Rat; test: concentration in heart after dosing; conditions: 2 h; dosed: Thiodiglycolic Acid; 20 mg/kg; iv; Male; Harlan Sprague Dawley
[28] = test system: Rat; test: concentration in liver after dosing; conditions: 10 min; dosed: Thiodiglycolic Acid; 20 mg/kg; iv; Male; F344
[29] = test system: Rat; test: concentration in plasma after dosing; conditions: 20 min; dosed: dichloroacetic acid; 10 mg/kg; oral; Male; Harlan Sprague Dawley
[30] = test system: Rat; test: concentration in plasma after dosing; conditions: 2 min; dosed: dichloroacetic acid; 10 mg/kg; iv; Male; F344
[31] = test system: Rat; test: concentration in plasma after dosing; conditions: dosed: dichloroacetic acid, 40 mg/kg, oral, Female, Harlan Sprague Dawley
[32] = test system: dog; conditions: dosed: tetrachloroethylene, 72 ppm, inhalation, duration: 4 hr, male, beagle
Procedure, shortened: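 Concentration-versus-time or amount-versus-time points were compiled from published in vivo toxicokinetic studies and from two structured collections. The studies were found by PubMed searching, classifier screening and manual review. Points were mostly digitised from plot screenshots with WebPlotDigitizer, otherwise copied from tables, and kept in the reported units. Dose, route, subject details and medium were curated by hand from each paper, and sampling and analytical methods follow each source and were often unreported.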

[33] = test system: rat; test: concentration in plasma after dosing; negative times count back from the end of exposure; conditions: dosed: trichloroethylene, inhalation, duration: 4 hr, female, F344

concentration in plasma [1]: 118 ng/mL | concentration in plasma [2]: 755 ng/mL
Structure (SMILES): Cc1cccc(Nc2cc(Cl)nc(SCC(=O)O)n2)c1C

Structure (SMILES): ClCCOCOCCCl [Bis 2-Chloroethoxy Methane]
concentration in liver [3]: 734 ng/g | concentration in heart [4]: 112 ng/g | concentration in heart [5]: 13200 ng/g | concentration in plasma [6]: 1930 ng/mL | concentration in plasma [7]: 17.2 ng/mL | concentration in plasma [8]: 1290 ng/mL | concentration in thymus [9]: 26100 ng/g

concentration in brain [10]: 1810 ng/g | concentration in liver [11]: 3080 ng/g | concentration in liver [12]: 4040 ng/g | concentration in plasma ([13]; 0.75 h): 4710 ng/mL | concentration in plasma ([13]; 12 h): 55.5 ng/mL
Structure (SMILES): OCCC(F)(F)C(F)(F)C(F)(F)C(F)(F)C(F)(F)C(F)(F)C(F)(F)C(F)(F)F [Fluorotelomer alcohol 8+2]

Structure (SMILES): CCCCOC(=O)c1ccccc1C(=O)O [Mono-n-butyl phthalate]
concentration in plasma [14]: 809 ng/mL | concentration in plasma [15]: 5350 ng/mL | concentration in plasma [16]: 1030 ng/mL | concentration in plasma [17]: 20500 ng/mL

Structure (SMILES): O=C(O)C(F)(F)C(F)(F)C(F)(F)C(F)(F)C(F)(F)C(F)(F)C(F)(F)C(F)(F)C(F)(F)F [Perfluorodecanoic acid]
concentration in brain [18]: 1820 ng/g | concentration in brain [19]: 2560 ng/g | concentration in liver [20]: 105000 ng/g

Structure (SMILES): CCC1(c2ccccc2)C(=O)NC(=O)NC1=O [Phenobarbital]
concentration in plasma [21]: 930 ng/mL | concentration in plasma [22]: 400 ng/mL | concentration in plasma [23]: 4990 ng/mL | concentration in plasma [24]: 2440 ng/mL

Structure (SMILES): O=C(O)CSCC(=O)O [Thiodiglycolic Acid]
concentration in heart [25]: 1530 ng/g | concentration in heart [26]: 308 ng/g | concentration in heart [27]: 1310 ng/g | concentration in liver [28]: 155000 ng/g

Structure (SMILES): O=C(O)C(Cl)Cl [dichloroacetic acid]
concentration in plasma [29]: 291 ng/mL | concentration in plasma [30]: 30400 ng/mL | concentration in plasma ([31]; 5 min): 5140 ng/mL | concentration in plasma ([31]; 1.25 h): 4620 ng/mL

Structure (SMILES): O=C(O)C(Cl)(Cl)Cl [trichloroacetic acid]
amount in urine after dosing ([32]; 22 h): 4.04 mg | amount in urine after dosing ([32]; 46 h): 1.08 mg | amount in urine after dosing ([32]; 70 h): 1.11 mg | concentration in plasma ([33]; 30 s, 600 ppm): 21100 ng/mL | concentration in plasma ([33]; 241 s, 600.4 ppm): 15900 ng/mL | concentration in plasma ([33]; 0.2413 h, 600.4 ppm): 25200 ng/mL | concentration in plasma ([33]; 0.5005 h, 600.4 ppm): 28200 ng/mL | concentration in plasma ([33]; 0.963 h, 600 ppm): 24500 ng/mL | concentration in plasma ([33]; 2.113 h, 600 ppm): 33800 ng/mL | concentration in plasma ([33]; 4.901 h, 600.4 ppm): 36600 ng/mL | concentration in plasma ([33]; 5.077 h, 600 ppm): 46200 ng/mL | concentration in plasma ([33]; 20.89 h, 600.4 ppm): 8380 ng/mL | concentration in plasma ([33]; 21.02 h, 600 ppm): 25300 ng/mL | concentration in plasma ([33]; 28.48 h, 600.4 ppm): 3970 ng/mL | concentration in plasma ([33]; 29.96 h, 600 ppm): 14100 ng/mL | concentration in plasma ([33]; 44.93 h, 600.4 ppm): 1220 ng/mL | concentration in plasma ([33]; 45.37 h, 600 ppm): 8190 ng/mL | concentration in plasma ([33]; -0.5889 h, 600.4 ppm, during exposure): 15300 ng/mL | concentration in plasma ([33]; -3.292 h, 600.4 ppm, during exposure): 1380 ng/mL | concentration in plasma ([33]; -3.75 h, 600 ppm, during exposure): 5790 ng/mL
